Screening results deposited in PubChem BioAssay by several laboratories.
Only some compounds are listed: those with a hit (about 2.8% of all), similar ones and a draw of the others.
Measles CPE: protection of cells from measles virus. Measles virus-infected cells, CPE protection, absorbance. protection (pct of control), % at 4 µM. hit rate 1.5% among 140,000. AID 841; in the data active means protection mostly above about 24%, no sharp cut-off; inactive means mostly below about 26%
Rad51 HR inh: blocks human Rad51 in homologous recombination; hit rate 0.085% among 200,000; Q06609; inhibition, % at 10 µM; hRad51 DNA strand exchange, fluorescence dequenching; AID 1385;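 active means inhibition above 40% at the single screening dose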;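 further: 0% = DMSO control wells and 100% = blanks with heterologous ssDNA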
Target sequence (Q06609 whole entry, looked up): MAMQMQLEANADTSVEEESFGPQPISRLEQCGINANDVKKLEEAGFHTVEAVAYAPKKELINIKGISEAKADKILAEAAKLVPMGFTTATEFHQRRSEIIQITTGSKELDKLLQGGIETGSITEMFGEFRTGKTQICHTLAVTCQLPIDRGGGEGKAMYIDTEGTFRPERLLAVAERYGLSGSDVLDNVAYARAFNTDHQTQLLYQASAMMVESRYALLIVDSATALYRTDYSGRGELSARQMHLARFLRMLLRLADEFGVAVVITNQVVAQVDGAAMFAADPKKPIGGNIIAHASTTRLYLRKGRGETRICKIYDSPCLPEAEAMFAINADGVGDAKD
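Test system: preformed human Rad51 ssDNA filaments. Compound dosing: single dose, 10 µM final compound. Incubation: filaments 15 min 37 °C, then compound 30 min. Technique: FRET fluorescence dequenching, excitation 485 nm, emission 520 nm. Read-out basis: percent inhibition from fluorescence, normalised to plate control and blank means. Benchmarks: plate controls and plate blanks.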
NPY-Y2 PAM-ag: potentiators or agonists of human neuropeptide Y receptor Y2 | P49146 | cells expressing NPY-Y2, potentiator/agonist read-out | activation, % at 3.6 µM | hit rate 0.45% among 220,000; in the data active means activation above about 27%;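 further: cells stimulated with NPY near EC25 plus isoproterenol at EC100; 0% = vehicle plus submaximal agonist and 100% = vehicle plus saturating agonist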
Target sequence (P49146 whole entry, looked up): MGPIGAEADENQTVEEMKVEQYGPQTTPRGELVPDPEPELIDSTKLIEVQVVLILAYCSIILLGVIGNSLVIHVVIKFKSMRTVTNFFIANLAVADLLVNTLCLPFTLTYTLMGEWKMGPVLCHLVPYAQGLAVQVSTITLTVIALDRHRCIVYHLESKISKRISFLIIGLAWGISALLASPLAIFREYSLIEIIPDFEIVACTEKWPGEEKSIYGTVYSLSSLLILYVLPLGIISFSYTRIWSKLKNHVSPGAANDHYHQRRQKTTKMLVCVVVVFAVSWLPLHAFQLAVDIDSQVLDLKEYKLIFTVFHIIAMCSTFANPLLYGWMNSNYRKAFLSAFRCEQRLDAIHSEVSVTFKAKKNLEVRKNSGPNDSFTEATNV
NPY-Y1 antag: antagonists of human neuropeptide Y receptor Y1; HEK293-CNG Y1 cells, membrane potential fluorescence; NPY at EC95, then isoproterenol; inhibition, % at 3.6 µM; hit rate 1% among 200,000; AID 1040;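 active means inhibition above the campaign mean inhibition of all tested compounds plus 3 SD, cut at about 20% in these data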;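 further: 0% = DMSO wells given NPY plus isoproterenol and 100% = isoproterenol alone without NPY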
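System: HEK293 cells with Y1 receptor plus CNG channel / Probe or stimulus: NPY 25 nM then isoproterenol 1 µM plus Ro 20-1724 25 µM / Compound: one concentration, 3.6 µM, in 0.4% DMSO / Schedule: compound incubation 1 h at room temperature, readout 45 min post-stimulation / Measured by: membrane potential fluorescence / Read-out: % inhibition of NPY effect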
NPY-Y2 antag: antagonists of human neuropeptide Y receptor Y2. inhibition, % at 2.7 µM. NPY-Y2 expressing cells, antagonist mode. hit rate 0.99% among 140,000; in the data active means inhibition above about 17%;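 further: 0% = vehicle with agonist challenge and 100% = reference antagonist with challenge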
NPY-Y1 PAM-ag: potentiators or agonists of human neuropeptide Y receptor Y1; hit rate 0.37% among 220,000; P25929; AID 1304; activation, % at 3.6 µM; NPY-Y1 expressing cells, potentiator/agonist activation; in the data active means activation above about 33%, passing the limit was not always enough;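 further: cells stimulated with NPY at EC10 then isoproterenol at EC100; 0% = low agonist plus stimulus and 100% = saturating agonist plus stimulus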
NPY-Y1 pot conf: human NPY-Y1 potentiation or agonism, confirmation; shares compounds with NPY-Y1 PAM-ag; cell-based NPY-Y1 potentiator/agonist assay; activation, % at 3.6 µM; hit rate 20% among 280; in the data active means activation above about 45%;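 further: cells challenged with NPY at its EC10 plus isoproterenol stimulus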
NPY-Y2 counter: potentiates or activates NPY-Y2, counter-screen for NPY-Y1 hits; shares compounds with NPY-Y1 PAM-ag; HEK293-CNG cells, membrane-potential fluorescence (FLIPR), 1536-well; activation, % at 3.6 µM; hit rate 20% among 280; in the data active means activation above about 33%
NPY-Y1 agonist: human NPY-Y1 agonism as potentiator counter-screen; hit rate 50% among 280; shares compounds with NPY-Y1 PAM-ag; HEK293 Y1-CNGC, membrane potential fluorescence, agonist mode; activation, % at 3.6 µM;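 active means percent activation above the mean of DMSO-only control wells plus 3 SD of those wells, cut at about 18% in these data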;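 further: cells challenged with isoproterenol plus Ro 20-1724 with no NPY in test wells; Y1 agonism lowers isoproterenol-driven cAMP and reduces probe fluorescence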
NPY-Y2 ag: human NPY-Y2 agonism as NPY-Y1 counter-screen; shares compounds with NPY-Y1 PAM-ag; activation, % at 3.6 µM; HEK293 Y2-CNGC, membrane potential fluorescence, agonist mode; hit rate 67% among 280;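 active means activation above the solvent-only control wells' mean plus 3 SD, cut at about 11% in these data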;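 further: 0% = DMSO with isoproterenol and 100% = 40 nM NPY maximal response; agonism lowers cAMP so well fluorescence drops in active wells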
CNGC counter: CNG channel inhibition, counter-screen for NPY-Y1 potentiators. shares compounds with NPY-Y1 PAM-ag. HEK293-CNG parental, isoproterenol cAMP, membrane potential fluorescence. inhibition, % at 3.6 µM. hit rate 42% among 280. AID 1704;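 active means inhibition above the mean of stimulated solvent-only control wells plus 3 SD, cut at about 22% in these data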;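 further: 0% = isoproterenol-stimulated DMSO wells and 100% = unstimulated DMSO wells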
An asterisk follows results filed as active.

How did O=C(Cn1c(=O)sc2ccccc21)OC(CCl)CCl do in these assays?
Measles CPE: 5; Rad51 HR inh: -12; NPY-Y2 PAM-ag: 24; NPY-Y1 antag: -9; NPY-Y2 antag: 0; NPY-Y1 PAM-ag: 44*; NPY-Y1 pot conf: 78*; NPY-Y2 counter: 49*; NPY-Y1 agonist: 62*; NPY-Y2 ag: 49*; CNGC counter: 75*

How did COc1ccc(CNC(=O)C2CC(c3ccc(F)cc3)=NO2)cc1 (centres undefined) do in these assays?
Measles CPE: 3; Rad51 HR inh: -6; NPY-Y2 PAM-ag: -7; NPY-Y1 antag: 3; NPY-Y2 antag: 5; NPY-Y1 PAM-ag: -21

How did O=C(CSCSCC(=O)Nc1ccc2c(c1)OCO2)Nc1ccc2c(c1)OCO2 do in these assays?
Measles CPE: 5; Rad51 HR inh: -7; NPY-Y2 PAM-ag: 12; NPY-Y1 antag: -2; NPY-Y2 antag: 3; NPY-Y1 PAM-ag: 46*; NPY-Y1 pot conf: 4; NPY-Y2 counter: 0; NPY-Y1 agonist: 5; NPY-Y2 ag: -4; CNGC counter: 0

How did COc1ccc(-c2nc(CN3CCCC(C(=O)NC4CCCC4)C3)c(C)o2)cc1 (centres undefined) do in these assays?
Measles CPE: 4; Rad51 HR inh: 4; NPY-Y2 PAM-ag: -12; NPY-Y1 antag: 0; NPY-Y2 antag: 2; NPY-Y1 PAM-ag: 59*; NPY-Y1 pot conf: -5; NPY-Y2 counter: -1; NPY-Y1 agonist: -3; NPY-Y2 ag: 8; CNGC counter: -1

Results for CN(C)S(=O)(=O)c1cccc(NC(=O)COC(=O)c2ccc(Br)o2)c1 ?
Measles CPE: 21; Rad51 HR inh: 3; NPY-Y2 PAM-ag: -1; NPY-Y1 antag: 2; NPY-Y2 antag: 0; NPY-Y1 PAM-ag: 8

Results for O=C(O)/C=C/c1ccc(S(=O)(=O)NCc2ccco2)cc1 ?
Rad51 HR inh: 3; NPY-Y2 PAM-ag: -10; NPY-Y1 antag: 2; NPY-Y1 PAM-ag: 64*; NPY-Y1 pot conf: 4; NPY-Y2 counter: -3; NPY-Y1 agonist: -10; NPY-Y2 ag: -8; CNGC counter: -2

What do the screens show for `O=C(c1ccco1)N1CCN(CCOCCOc2cccc3ccccc23)CC1`?
Measles CPE: 0; Rad51 HR inh: -5; NPY-Y2 PAM-ag: -3; NPY-Y1 antag: 9; NPY-Y2 antag: 4; NPY-Y1 PAM-ag: -1

How did Cc1cccc(N(C(=O)Nc2ccc(Cl)cc2)C2=NCC(C)S2)n1 (centres undefined) do in these assays?
NPY-Y2 PAM-ag: -7; NPY-Y1 antag: -3; NPY-Y1 PAM-ag: 37*; NPY-Y1 pot conf: 2; NPY-Y2 counter: 0; NPY-Y1 agonist: 3; NPY-Y2 ag: 12*; CNGC counter: 8

What do the screens show for `Cc1cc(C)c(S(=O)(=O)NCC(=O)NCc2ccco2)c(C)c1`?
Rad51 HR inh: -4; NPY-Y2 PAM-ag: 6; NPY-Y1 antag: 2; NPY-Y1 PAM-ag: -4

How did Fc1ccc(/C=C2\CCCC3=C2Nc2ncnn2C3c2ccc(F)cc2)cc1 (centres undefined) do in these assays?
Measles CPE: 3; Rad51 HR inh: -6; NPY-Y2 PAM-ag: 1; NPY-Y1 antag: 0; NPY-Y2 antag: 0; NPY-Y1 PAM-ag: 5

Results for Cc1cc([N+](=O)[O-])nn1CCCC(=O)NC1CCCCC1 ?
NPY-Y2 PAM-ag: -7; NPY-Y1 antag: 2; NPY-Y1 PAM-ag: -8

Results for CCN(c1ccccc1)S(=O)(=O)c1ccc(Cl)c(NC(=O)CN(C)C2CCN(C)CC2)c1 ?
Rad51 HR inh: 2; NPY-Y2 PAM-ag: -21; NPY-Y1 PAM-ag: -34

What do the screens show for `Cc1oc2ccc(O)c(CN(C)C)c2c1C(=O)c1ccccc1`?
Rad51 HR inh: 3; NPY-Y2 PAM-ag: 14; NPY-Y1 antag: 2; NPY-Y1 PAM-ag: 47*; NPY-Y1 pot conf: 14; NPY-Y2 counter: 21; NPY-Y1 agonist: 16; NPY-Y2 ag: 11*; CNGC counter: -10

How did Cc1ccc(O)c(N=Nc2ccc(S(=O)(=O)N3CCCC3)cc2)c1 do in these assays?
Rad51 HR inh: -8; NPY-Y2 PAM-ag: 35; NPY-Y1 PAM-ag: 45*; NPY-Y1 pot conf: 45*; NPY-Y2 counter: 32; NPY-Y1 agonist: 30*; NPY-Y2 ag: 42*; CNGC counter: 27*

What do the screens show for `O=C(Nc1ccc([N+](=O)[O-])cc1)C(=O)Nc1cccc(C(=O)O)c1`?
Rad51 HR inh: 3; NPY-Y2 PAM-ag: 35; NPY-Y1 PAM-ag: 52*; NPY-Y1 pot conf: 36; NPY-Y2 counter: 19; NPY-Y1 agonist: 24*; NPY-Y2 ag: 8; CNGC counter: 35*

How did O=C(CSc1nc2ccccc2c(=O)n1NC(=O)Cc1ccccc1)NCc1ccccc1Cl do in these assays?
Measles CPE: 2; Rad51 HR inh: 6; NPY-Y2 PAM-ag: -9; NPY-Y1 antag: -1; NPY-Y2 antag: 1; NPY-Y1 PAM-ag: -6

How did COc1ccc(N/N=C(\C#N)C(=N)SCc2ccccc2)cc1 do in these assays?
Rad51 HR inh: 17; NPY-Y2 PAM-ag: 25; NPY-Y1 antag: -4; NPY-Y1 PAM-ag: 37*; NPY-Y1 pot conf: 18; NPY-Y2 counter: 6; NPY-Y1 agonist: 17; NPY-Y2 ag: 23*; CNGC counter: 15

What do the screens show for `N#Cc1c(-n2cccc2/C=N/O)sc2c1CCCC2`?
Measles CPE: 4; Rad51 HR inh: 4; NPY-Y2 PAM-ag: 15; NPY-Y1 antag: 4; NPY-Y2 antag: 3; NPY-Y1 PAM-ag: 44*; NPY-Y1 pot conf: 2; NPY-Y2 counter: -2; NPY-Y1 agonist: -2; NPY-Y2 ag: 3; CNGC counter: -2

How did COCCCNCC(O)COc1ccccc1F (centres undefined) do in these assays?
Rad51 HR inh: 5; NPY-Y2 PAM-ag: 26; NPY-Y1 antag: -1; NPY-Y1 PAM-ag: 49*; NPY-Y1 pot conf: 30; NPY-Y2 counter: 25; NPY-Y1 agonist: 31*; NPY-Y2 ag: 27*; CNGC counter: 4
